Data set [1] concerns the target Protein kinase C delta type (Homo sapiens, UniProt Q05655). Briefly: Activation of PKCdelta (unknown origin) after 40 mins. The gist of the method: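 In vitro PKCδ phosphorylation of a PKC peptide substrate, with 0.05 mg/mL phosphatidylserine and no diacylglycerol. Compounds were tested as a twelve-point semilog dilution series starting at 10 µM. The reaction was started with ATP and run 40 min at room temperature.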

Data set [2] has as its system Keratinocyte. Put plainly: Induction of proimflammatory activity in human primary epidermal keratinocytes assessed as IL-8 release after 6 hrs relative to ingenol 3-angelate. The data set is classed as functional. The method in brief: (§1)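 Adult log-phase primary epidermal keratinocytes were seeded at 10,000 cells/well. Cells were incubated with titrated compound for 6 h at 37 °C in 5% CO2. Secreted IL8 was measured by Meso Scale 4-spot cytokine plates or by HTRF. EC50 and Emax were referenced to the maximal response of ingenol 3-angelate.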

The test system of data set [3] is Keratinocyte. Briefly: Induction of proimflammatory activity in human primary epidermal keratinocytes assessed as TNFalpha release after 6 hrs relative to ingenol 3-angelate. The data set is classed as functional. The gist of the method:
(§2)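 Adult log-phase primary epidermal keratinocytes were seeded at 10,000 cells/well. Cells were incubated with titrated compound for 6 h at 37 °C in 5% CO2. Secreted TNFα was measured by Meso Scale 4-spot cytokine plates. EC50 and Emax were referenced to the maximal response of ingenol 3-angelate.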

Data set [4] is described as follows: Immunostimulatory activity in polymorphonuclear leukocytes (unknown origin) assessed as induction of oxidative burst after 40 mins by fluorescence assay relative to ingenol 3-angelate. It counts as functional. The method in brief:
(§3)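 PMN were isolated from fresh buffy coats. Cells were incubated 40 min at ambient temperature with titrated compound (top concentration 10 µM) pre-mixed with hydroethidine. Respiratory burst was read as fluorescence at ex 485/em 579 nm. EC50 is the concentration giving 50% of the maximum effect of ingenol 3-angelate; Emax is the maximal response relative to it.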

Data set [5] is described as follows: Immunostimulatory activity in polymorphonuclear leukocytes (unknown origin) assessed as induction of oxidative burst after 40 mins by fluorescence assay. The data set is classed as functional, cell-based. The method in brief:
as §3

The subject of data set [6] is HeLa. Briefly: Induction of necrosis in human HeLa cells assessed as remaining metabolic activity after 30 mins by resazurin dye-based assay. It counts as functional. The conditions noted are these: 0.5 h, read-out: LC50 (the source's name). The gist of the method: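 HeLa cells were exposed to increasing concentrations up to 400 µM for 30 min at 37 °C. Metabolic activity was then measured with a resazurin-based dye (PrestoBlue). LC50 is the concentration giving 50% loss of metabolic activity.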

The test system of data set [7] is Keratinocyte. Briefly: Induction of proimflammatory activity in human primary epidermal keratinocytes assessed as IL-8 release after 6 hrs. The data set is classed as functional, cell-based. The gist of the method:
as §1

For data set [8], the system named is Keratinocyte. Put plainly: Induction of proimflammatory activity in human primary epidermal keratinocytes assessed as TNFalpha release after 6 hrs. It counts as functional, cell-based. The gist of the method:
as §2

Data set [9] is described as follows: Chemical stability of the compound in aqueous buffer with less than 30% organic solvent assessed as compound recovery at pH 7.4 measured over 16 hrs by HPLC analysis. The conditions noted are these: read-out: Drug recovery. It counts as physicochemical. The method in brief: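 A DMSO stock was diluted into pre-heated (37 °C) aqueous buffer pH 7.4 to ≤30% v/v organic content. The solution was held at 37 °C in the HPLC autosampler and injected within 5 min, then repeatedly over 16 h. Recovery was taken from the decrease in compound peak area, with UV detection normally at 270 nm.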

The values below come from ChEMBL document CHEMBL3102768, “Synthesis, biological evaluation and SAR of 3-benzoates of ingenol for treatment of actinic keratosis and non-melanoma skin cancer” (Bioorg Med Chem Lett, 2014).

SMILES strings stand for the structures.

Sequence of Protein kinase C delta type (Q05655 whole entry): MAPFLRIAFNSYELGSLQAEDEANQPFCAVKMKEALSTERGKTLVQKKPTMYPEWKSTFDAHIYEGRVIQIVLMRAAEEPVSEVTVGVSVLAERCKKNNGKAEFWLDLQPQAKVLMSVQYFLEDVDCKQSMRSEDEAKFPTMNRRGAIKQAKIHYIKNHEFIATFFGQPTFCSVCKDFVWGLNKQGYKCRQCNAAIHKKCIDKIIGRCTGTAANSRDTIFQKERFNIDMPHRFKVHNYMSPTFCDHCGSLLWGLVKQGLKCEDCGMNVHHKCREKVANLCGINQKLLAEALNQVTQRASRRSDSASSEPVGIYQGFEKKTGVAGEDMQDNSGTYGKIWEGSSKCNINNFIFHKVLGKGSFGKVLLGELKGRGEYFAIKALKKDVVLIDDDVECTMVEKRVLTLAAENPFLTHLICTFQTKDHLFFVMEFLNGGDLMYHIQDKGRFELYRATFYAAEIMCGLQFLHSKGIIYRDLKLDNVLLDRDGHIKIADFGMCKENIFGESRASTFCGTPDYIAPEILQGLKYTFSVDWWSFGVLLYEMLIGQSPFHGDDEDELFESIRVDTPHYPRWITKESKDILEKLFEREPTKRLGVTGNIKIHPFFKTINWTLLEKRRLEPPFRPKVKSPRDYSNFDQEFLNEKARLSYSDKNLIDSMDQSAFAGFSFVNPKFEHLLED

For `CC1=C[C@]23C(=O)[C@@H](C=C(CO)[C@@H](O)[C@]2(O)[C@H]1OC(=O)c1ccccc1)[C@H]1[C@@H](C[C@H]3C)C1(C)C`, the results for the concentration for a half-maximal effect (EC50) in data set [1] and in data set [5] were 6.1 nM and 6 nM, respectively. The maximal effect (Emax) is 54% in data set [2], 60% in [3] and 110% in data set [4].
On to `CC1=C[C@]23C(=O)[C@@H](C=C(CO)[C@@H](O)[C@]2(O)[C@H]1OC(=O)c1ccccc1N)[C@H]1[C@@H](C[C@H]3C)C1(C)C`, for which the CC50 in data set [6] was 199000 nM. The results for the Emax in data set [2], in data set [3] and in [4] were 101%, 112% and 116%, respectively. Also, the concentration giving a half-maximal response (EC50) in [7] was determined as 3.4 nM; in [8] it was 5.5 nM; in [5] it was 15 nM. Further, the remaining at 16 h in [9] was 58%.
As to `CNc1cccc(C)c1C(=O)O[C@H]1C(C)=C[C@]23C(=O)[C@@H](C=C(CO)[C@@H](O)[C@]12O)[C@H]1[C@@H](C[C@H]3C)C1(C)C`, the CC50 in data set [6] was 105000 nM. Also, the Emax came out at 127% in data set [2], 143% in data set [3] and 136% in data set [4]. The EC50 in data set [7] amounted to 12 nM; in data set [8], 16 nM; in [5], 46 nM. Moreover, the remaining at 16 h in [9] was > 95%.
Take `CC1=C[C@]23C(=O)[C@@H](C=C(CO)[C@@H](O)[C@]2(O)[C@H]1OC(=O)c1ccccc1NCc1ccccc1)[C@H]1[C@@H](C[C@H]3C)C1(C)C`: the CC50 in data set [6] stood at 168000 nM. Besides, the Emax is 115% in data set [2], 128% in data set [3] and 127% in [4]. Also, the EC50 in data set [7] was found to be 1.2 nM; in data set [8], 1.5 nM; in data set [5], 8.6 nM. The remaining at 16 h in data set [9] came out at 65%.
In the case of `CC1=C[C@]23C(=O)[C@@H](C=C(CO)[C@@H](O)[C@]2(O)[C@H]1OC(=O)c1ccccc1OC(C)C)[C@H]1[C@@H](C[C@H]3C)C1(C)C`, the CC50 in [6] came to 192000 nM. The maximal response (Emax) in data set [2] came out at 105%; in [3], 101%; in [4], 113%. In addition, the results for the EC50 in data set [7], in data set [8] and in [5] were 2.7 nM, 4 nM and 8.7 nM, respectively. Further, in [9], the remaining at 16 h amounted to 65%.
For `COc1cccc(N)c1C(=O)O[C@H]1C(C)=C[C@]23C(=O)[C@@H](C=C(CO)[C@@H](O)[C@]12O)[C@H]1[C@@H](C[C@H]3C)C1(C)C`, the figures for the Emax in [2], in data set [3] and in data set [4] were 111%, 83% and 109%, respectively. The EC50 worked out at 41 nM in data set [7], 108 nM in data set [8] and 25 nM in [5]. Also, in data set [9], the remaining at 16 h is > 95%.
Regarding `CC1=C[C@]23C(=O)[C@@H](C=C(CO)[C@@H](O)[C@]2(O)[C@H]1OC(=O)c1c(N)cccc1F)[C@H]1[C@@H](C[C@H]3C)C1(C)C`, in data set [6], the CC50 worked out at 201000 nM. Besides, the figures for the maximal response (Emax) in [2], in [3] and in data set [4] were 104%, 104% and 133%, respectively. Further, the results for the concentration giving a half-maximal response (EC50) in data set [7], in [8] and in [5] were 8.6 nM, 10 nM and 12 nM, respectively. In addition, the remaining at 16 h in [9] was 66%.
Take `C/C=C(/C)C(=O)O[C@H]1C(C)=C[C@]23C(=O)[C@@H](C=C(CO)[C@@H](O)[C@]12O)[C@H]1[C@@H](C[C@H]3C)C1(C)C` [INGENOL MEBUTATE]: the CC50 in data set [6] worked out at 230000 nM. Moreover, the concentration giving a half-maximal response (EC50) in [5] came to 8.7 nM.
Consider `CC1=C[C@]23C(=O)[C@@H](C=C(CO)[C@@H](O)[C@]2(O)[C@H]1OC(=O)c1ccccc1C)[C@H]1[C@@H](C[C@H]3C)C1(C)C`, for which the CC50 in data set [6] is 115000 nM. In addition, the Emax in data set [2] worked out at 58%; in [3] it was 64%; in [4] it was 107%. Further, the concentration giving a half-maximal response (EC50) in data set [7] is 15 nM; in data set [8], 13 nM; in data set [5], 5.7 nM. For the same compound, the remaining at 16 h in [9] is 73%.
In the case of `COc1cccc(NCc2ccccc2)c1C(=O)O[C@H]1C(C)=C[C@]23C(=O)[C@@H](C=C(CO)[C@@H](O)[C@]12O)[C@H]1[C@@H](C[C@H]3C)C1(C)C`, in [6], the CC50 worked out at 400000 nM. The Emax in [2] came to 117%; in data set [3], 120%; in data set [4], 112%. Besides, the concentration giving a half-maximal response (EC50) in data set [7] came out at 6.6 nM; in data set [8], 19 nM; in data set [5], 23 nM. In addition, the remaining at 16 h in data set [9] is > 95%.
Take `CCCCCCCCCCCCNc1ccccc1C(=O)O[C@H]1C(C)=C[C@]23C(=O)[C@@H](C=C(CO)[C@@H](O)[C@]12O)[C@H]1[C@@H](C[C@H]3C)C1(C)C`: in data set [6], the CC50 amounted to 400000 nM. Moreover, the Emax in data set [2] was determined as 111%; in data set [3], 150%; in data set [4] it was 78%. Further, the EC50 in data set [7] was found to be 16 nM; in data set [8], 14 nM; in [5] it was 25 nM.
As to `CC1=C[C@]23C(=O)[C@@H](C=C(CO)[C@@H](O)[C@]2(O)[C@H]1OC(=O)c1c(C)cccc1NCc1ccccc1)[C@H]1[C@@H](C[C@H]3C)C1(C)C`, the CC50 in [6] came out at 187000 nM. Besides, the maximal effect (Emax) worked out at 122% in data set [2], 126% in data set [3] and 103% in data set [4]. In addition, the half-maximal effective concentration (EC50) came to 3.8 nM in [7], 7.6 nM in data set [8] and 42 nM in data set [5]. Besides, the remaining at 16 h in data set [9] was > 95%.
`CC1=C[C@]23C(=O)[C@@H](C=C(CO)[C@@H](O)[C@]2(O)[C@H]1OC(=O)c1c(N)cccc1Cl)[C@H]1[C@@H](C[C@H]3C)C1(C)C`: the CC50 in data set [6] was 185000 nM. The figures for the Emax in data set [2], in [3] and in data set [4] were 104%, 108% and 161%, respectively. The EC50 in data set [7] came to 20 nM; in [8], 28 nM; in data set [5] it was 7.1 nM. Also, in data set [9], the remaining at 16 h came out at 93%.
Regarding `CNc1cccc(Cl)c1C(=O)O[C@H]1C(C)=C[C@]23C(=O)[C@@H](C=C(CO)[C@@H](O)[C@]12O)[C@H]1[C@@H](C[C@H]3C)C1(C)C`, in data set [6], the CC50 was 145000 nM. For the same compound, the maximum response (Emax) was 105% in data set [2], 97% in data set [3] and 124% in data set [4]. The EC50 in data set [7] came out at 18 nM; in data set [8] it was 21 nM; in [5], 21 nM. Moreover, the remaining at 16 h in data set [9] is > 95%.
As to `CCCCCCCCCCCCCCCCNc1ccccc1C(=O)O[C@H]1C(C)=C[C@]23C(=O)[C@@H](C=C(CO)[C@@H](O)[C@]12O)[C@H]1[C@@H](C[C@H]3C)C1(C)C`, the maximum response (Emax) turned out to be 125% in data set [2], 120% in data set [3] and 94% in data set [4]. Also, the EC50 in [7] was found to be 61 nM; in data set [8], 200 nM; in data set [5] it was 1340 nM. Moreover, in data set [9], the remaining at 16 h came out at 90%.
`CC1=C[C@]23C(=O)[C@@H](C=C(CO)[C@@H](O)[C@]2(O)[C@H]1OC(=O)c1c(C)cccc1Cl)[C@H]1[C@@H](C[C@H]3C)C1(C)C`: the CC50 in [6] came out at 126000 nM. The maximal response (Emax) in data set [2] came out at 52%; in [3] it was 52%; in [4], 130%. For the same compound, the concentration giving a half-maximal response (EC50) in data set [7] worked out at 51 nM; in [8], 54 nM; in [5] it was 6.6 nM. Besides, the remaining at 16 h in [9] is > 95%.
`CNc1cccc(F)c1C(=O)O[C@H]1C(C)=C[C@]23C(=O)[C@@H](C=C(CO)[C@@H](O)[C@]12O)[C@H]1[C@@H](C[C@H]3C)C1(C)C`: the CC50 in data set [6] came to 152000 nM. Further, the Emax worked out at 145% in [2], 174% in data set [3] and 123% in data set [4]. The concentration giving a half-maximal response (EC50) stood at 3 nM in data set [7], 4.1 nM in data set [8] and 9.3 nM in data set [5]. In addition, the remaining at 16 h in data set [9] is 74%.
With `CC1=C[C@]23C(=O)[C@@H](C=C(CO)[C@@H](O)[C@]2(O)[C@H]1OC(=O)c1ccccc1C(C)C)[C@H]1[C@@H](C[C@H]3C)C1(C)C`, the CC50 in data set [6] amounted to 110000 nM. In addition, the Emax in data set [2] is 86%; in data set [3], 96%; in data set [4] it was 120%. Further, the EC50 in data set [7] was determined as 4.4 nM; in data set [8], 5.7 nM; in [5], 11 nM. In addition, in [9], the remaining at 16 h is 70%.
